Laboratory results from ChEMBL document CHEMBL1136943, “Nocathiacin analogs: Synthesis and antibacterial activity of novel water-soluble amides” (Bioorg Med Chem Lett, 2009).
Values after ≈ are worked out from the molar mass of the structure shown.

What was measured:
Staphylococcus aureus [1] = assay: Antibacterial activity against Staphylococcus aureus MB2865 in liquid culture by turbidity method; type: functional
In short: (§1)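 MIC is the lowest concentration giving 100% inhibition of bacterial growth in liquid culture, read by turbidity.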

Streptococcus pneumoniae = assay: Antibacterial activity against Streptococcus pneumoniae CL2883 in liquid culture by turbidity method; type: functional; in short: as §1
Staphylococcus aureus [2] = assay: Antibacterial activity against Staphylococcus aureus infected in mouse model assessed as reduction of >= 2 log 10 cfu kidney burden; type: functional
In short: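 Systemic S. aureus infection mouse model (SATOA). Compounds were given iv; […]. Kidney bacterial burden (cfu) was compared with untreated control. ED99 is the dose giving a reduction of at least 2 log10 cfu in kidney burden.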

Enterococcus faecalis = assay: Antibacterial activity against Enterococcus faecalis C21560 in liquid culture by turbidity method; type: functional; in short: as §1
[3] = Aqueous solubility by lyophilization solubility assay; type: physicochemical
In short: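 Amorphous powders from lyophilized material, as TFA salts; aqueous solubility measured by nephelometry.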

SMILES	MIC (Staphylococcus aureus [1]) [µg/mL]	MIC (Streptococcus pneumoniae) [µg/mL]	ED99 (Staphylococcus aureus [2]) [mg/kg]	MIC (Enterococcus faecalis) [µg/mL]	solubility [3] [µg/mL]
CO/C(C)=C1/NC(=O)[C@H]([C@@H](C)O)NC(=O)c2csc(n2)-c2cc(O)c(-c3nc(C(=O)NCC(=O)N4CCN(C)CC4)cs3)nc2-c2csc(n2)[C@@H]2COC(=O)c3c4c5c(cccc5n3O)COC(=O)[C@@H](O[C@H]3C[C@](C)(O)[C@H](N(C)C)[C@H](C)O3)[C@@H](OC4)[C@H](NC(=O)c3csc1n3)c1nc(cs1)C(=O)N2	0.0038 (≈ 0.00252 µM)	0.00048 (≈ 0.000318 µM)	0.13	0.03 (≈ 0.0199 µM)	–
CO/C(C)=C1/NC(=O)[C@H]([C@@H](C)O)NC(=O)c2csc(n2)-c2cc(O)c(-c3nc(C(=O)N4CCN(CC(=O)N(C)C)CC4)cs3)nc2-c2csc(n2)[C@@H]2COC(=O)c3c4c5c(cccc5n3O)COC(=O)[C@@H](O[C@H]3C[C@](C)(O)[C@H](N(C)C)[C@H](C)O3)[C@@H](OC4)[C@H](NC(=O)c3csc1n3)c1nc(cs1)C(=O)N2	0.12 (≈ 0.0788 µM)	0.0038 (≈ 0.0025 µM)	–	0.25 (≈ 0.164 µM)	–
CO/C(C)=C1/NC(=O)[C@H]([C@@H](C)O)NC(=O)c2csc(n2)-c2cc(O)c(-c3nc(C(=O)NCCNC(N)=O)cs3)nc2-c2csc(n2)[C@@H]2COC(=O)c3c4c5c(cccc5n3O)COC(=O)[C@@H](O[C@H]3C[C@](C)(O)[C@H](N(C)C)[C@H](C)O3)[C@@H](OC4)[C@H](NC(=O)c3csc1n3)c1nc(cs1)C(=O)N2	0.06 (≈ 0.0412 µM)	0.0075 (≈ 0.00516 µM)	–	0.5 (≈ 0.344 µM)	–
CO/C(C)=C1/NC(=O)[C@H]([C@@H](C)O)NC(=O)c2csc(n2)-c2cc(O)c(-c3nc(C(=O)NCCNC(=O)CN(C)C)cs3)nc2-c2csc(n2)[C@@H]2COC(=O)c3c4c5c(cccc5n3O)COC(=O)[C@@H](O[C@H]3C[C@](C)(O)[C@H](N(C)C)[C@H](C)O3)[C@@H](OC4)[C@H](NC(=O)c3csc1n3)c1nc(cs1)C(=O)N2.O=C(O)C(F)(F)F	–	–	–	–	> 10000
CO/C(C)=C1/NC(=O)[C@H]([C@@H](C)O)NC(=O)c2csc(n2)-c2cc(O)c(-c3nc(C(=O)N4CCN(CC(=O)N(C)C)CC4)cs3)nc2-c2csc(n2)[C@@H]2COC(=O)c3c4c5c(cccc5n3O)COC(=O)[C@@H](O[C@H]3C[C@](C)(O)[C@H](N(C)C)[C@H](C)O3)[C@@H](OC4)[C@H](NC(=O)c3csc1n3)c1nc(cs1)C(=O)N2.O=C(O)C(F)(F)F	–	–	–	–	> 10000
CO/C(C)=C1/NC(=O)[C@H]([C@@H](C)O)NC(=O)c2csc(n2)-c2cc(O)c(-c3nc(C(=O)NCCN)cs3)nc2-c2csc(n2)[C@@H]2COC(=O)c3c4c5c(cccc5n3O)COC(=O)[C@@H](O[C@H]3C[C@](C)(O)[C@H](N(C)C)[C@H](C)O3)[C@@H](OC4)[C@H](NC(=O)c3csc1n3)c1nc(cs1)C(=O)N2	0.5 (≈ 0.354 µM)	0.06 (≈ 0.0425 µM)	–	2 (≈ 1.42 µM)	–
CO/C(C)=C1/NC(=O)[C@H]([C@@H](C)O)NC(=O)c2csc(n2)-c2cc(O)c(-c3nc(C(=O)NCCCN4CCOCC4)cs3)nc2-c2csc(n2)[C@@H]2COC(=O)c3c4c5c(cccc5n3O)COC(=O)[C@@H](O[C@H]3C[C@](C)(O)[C@H](N(C)C)[C@H](C)O3)[C@@H](OC4)[C@H](NC(=O)c3csc1n3)c1nc(cs1)C(=O)N2.O=C(O)C(F)(F)F	–	–	–	–	> 10000
CO/C(C)=C1/NC(=O)[C@H]([C@@H](C)O)NC(=O)c2csc(n2)-c2cc(O)c(-c3nc(C(=O)NCCNCC(O)CO)cs3)nc2-c2csc(n2)[C@@H]2COC(=O)c3c4c5c(cccc5n3O)COC(=O)[C@@H](O[C@H]3C[C@](C)(O)[C@H](N(C)C)[C@H](C)O3)[C@@H](OC4)[C@H](NC(=O)c3csc1n3)c1nc(cs1)C(=O)N2 (stereo not given in full)	0.5 (≈ 0.337 µM)	0.125 (≈ 0.0841 µM)	–	2 (≈ 1.35 µM)	–
CO/C(C)=C1/NC(=O)[C@H]([C@@H](C)O)NC(=O)c2csc(n2)-c2cc(O)c(-c3nc(C(=O)NCCCN(C)C)cs3)nc2-c2csc(n2)[C@@H]2COC(=O)c3c4c5c(cccc5n3O)COC(=O)[C@@H](O[C@H]3C[C@](C)(O)[C@H](N(C)C)[C@H](C)O3)[C@@H](OC4)[C@H](NC(=O)c3csc1n3)c1nc(cs1)C(=O)N2.O=C(O)C(F)(F)F	–	–	–	–	> 10000
CO/C(C)=C1/NC(=O)[C@H]([C@@H](C)O)NC(=O)c2csc(n2)-c2cc(O)c(-c3nc(C(=O)NCCCN(C)C)cs3)nc2-c2csc(n2)[C@@H]2COC(=O)c3c4c5c(cccc5n3O)COC(=O)[C@@H](O[C@H]3C[C@](C)(O)[C@H](N(C)C)[C@H](C)O3)[C@@H](OC4)[C@H](NC(=O)c3csc1n3)c1nc(cs1)C(=O)N2	0.06 (≈ 0.0413 µM)	0.00095 (≈ 0.000654 µM)	>0.5	0.12 (≈ 0.0826 µM)	–
CO/C(C)=C1/NC(=O)[C@H]([C@@H](C)O)NC(=O)c2csc(n2)-c2cc(O)c(-c3nc(C(=O)NCC(=O)N4CCN(C)CC4)cs3)nc2-c2csc(n2)[C@@H]2COC(=O)c3c4c5c(cccc5n3O)COC(=O)[C@@H](O[C@H]3C[C@](C)(O)[C@H](N(C)C)[C@H](C)O3)[C@@H](OC4)[C@H](NC(=O)c3csc1n3)c1nc(cs1)C(=O)N2.O=C(O)C(F)(F)F	–	–	–	–	> 10000
CO/C(C)=C1/NC(=O)[C@H]([C@@H](C)O)NC(=O)c2csc(n2)-c2cc(O)c(-c3nc(C(=O)NCCNCC(O)CO)cs3)nc2-c2csc(n2)[C@@H]2COC(=O)c3c4c5c(cccc5n3O)COC(=O)[C@@H](O[C@H]3C[C@](C)(O)[C@H](N(C)C)[C@H](C)O3)[C@@H](OC4)[C@H](NC(=O)c3csc1n3)c1nc(cs1)C(=O)N2.O=C(O)C(F)(F)F (stereo not given in full)	–	–	–	–	10000
CO/C(C)=C1/NC(=O)[C@H]([C@@H](C)O)NC(=O)c2csc(n2)-c2cc(O)c(-c3nc(C(=O)NCCCN4CCN(C)CC4)cs3)nc2-c2csc(n2)[C@@H]2COC(=O)c3c4c5c(cccc5n3O)COC(=O)[C@@H](O[C@H]3C[C@](C)(O)[C@H](N(C)C)[C@H](C)O3)[C@@H](OC4)[C@H](NC(=O)c3csc1n3)c1nc(cs1)C(=O)N2.O=C(O)C(F)(F)F	–	–	–	–	> 10000
C=C(NC(=O)c1csc(-c2nc3c(cc2O)-c2nc(cs2)C(=O)N[C@@H]([C@@H](C)O)C(=O)N/C(=C(\C)OC)c2nc(cs2)C(=O)N[C@@H]2c4nc(cs4)C(=O)N[C@@H](COC(=O)c4c5c6c(cccc6n4O)COC(=O)[C@@H](O[C@H]4C[C@](C)(O)[C@H](N(C)C)[C@H](C)O4)[C@H]2OC5)c2nc-3cs2)n1)C(N)=O.O=C(O)C(F)(F)F [NOCATHIACIN I]	–	–	–	–	340
CO/C(C)=C1/NC(=O)[C@H]([C@@H](C)O)NC(=O)c2csc(n2)-c2cc(O)c(-c3nc(C(=O)N(C)CCN(C)C)cs3)nc2-c2csc(n2)[C@@H]2COC(=O)c3c4c5c(cccc5n3O)COC(=O)[C@@H](O[C@H]3C[C@](C)(O)[C@H](N(C)C)[C@H](C)O3)[C@@H](OC4)[C@H](NC(=O)c3csc1n3)c1nc(cs1)C(=O)N2	0.06 (≈ 0.0413 µM)	0.0038 (≈ 0.00261 µM)	>0.5	0.12 (≈ 0.0826 µM)	–
CO/C(C)=C1/NC(=O)[C@H]([C@@H](C)O)NC(=O)c2csc(n2)-c2cc(O)c(-c3nc(C(=O)NCCNC(N)=O)cs3)nc2-c2csc(n2)[C@@H]2COC(=O)c3c4c5c(cccc5n3O)COC(=O)[C@@H](O[C@H]3C[C@](C)(O)[C@H](N(C)C)[C@H](C)O3)[C@@H](OC4)[C@H](NC(=O)c3csc1n3)c1nc(cs1)C(=O)N2.O=C(O)C(F)(F)F	–	–	–	–	< 10000
CO/C(C)=C1/NC(=O)[C@H]([C@@H](C)O)NC(=O)c2csc(n2)-c2cc(O)c(-c3nc(C(=O)NCCNC(=O)c4cc(O)cc(O)c4)cs3)nc2-c2csc(n2)[C@@H]2COC(=O)c3c4c5c(cccc5n3O)COC(=O)[C@@H](O[C@H]3C[C@](C)(O)[C@H](N(C)C)[C@H](C)O3)[C@@H](OC4)[C@H](NC(=O)c3csc1n3)c1nc(cs1)C(=O)N2	> 1	–	–	> 1	–
CO/C(C)=C1/NC(=O)[C@H]([C@@H](C)O)NC(=O)c2csc(n2)-c2cc(O)c(-c3nc(C(=O)NCCN(C)C)cs3)nc2-c2csc(n2)[C@@H]2COC(=O)c3c4c5c(cccc5n3O)COC(=O)[C@@H](O[C@H]3C[C@](C)(O)[C@H](N(C)C)[C@H](C)O3)[C@@H](OC4)[C@H](NC(=O)c3csc1n3)c1nc(cs1)C(=O)N2.O=C(O)C(F)(F)F	–	–	–	–	> 10000
CO/C(C)=C1/NC(=O)[C@H]([C@@H](C)O)NC(=O)c2csc(n2)-c2cc(O)c(-c3nc(C(=O)NCCNC(=O)CN4CCOCC4)cs3)nc2-c2csc(n2)[C@@H]2COC(=O)c3c4c5c(cccc5n3O)COC(=O)[C@@H](O[C@H]3C[C@](C)(O)[C@H](N(C)C)[C@H](C)O3)[C@@H](OC4)[C@H](NC(=O)c3csc1n3)c1nc(cs1)C(=O)N2.O=C(O)C(F)(F)F	–	–	–	–	> 10000
CO/C(C)=C1/NC(=O)[C@H]([C@@H](C)O)NC(=O)c2csc(n2)-c2cc(O)c(-c3nc(C(=O)NCCN)cs3)nc2-c2csc(n2)[C@@H]2COC(=O)c3c4c5c(cccc5n3O)COC(=O)[C@@H](O[C@H]3C[C@](C)(O)[C@H](N(C)C)[C@H](C)O3)[C@@H](OC4)[C@H](NC(=O)c3csc1n3)c1nc(cs1)C(=O)N2.O=C(O)C(F)(F)F	–	–	–	–	> 10000
CO/C(C)=C1/NC(=O)[C@H]([C@@H](C)O)NC(=O)c2csc(n2)-c2cc(O)c(-c3nc(C(=O)N(C)CCN(C)C)cs3)nc2-c2csc(n2)[C@@H]2COC(=O)c3c4c5c(cccc5n3O)COC(=O)[C@@H](O[C@H]3C[C@](C)(O)[C@H](N(C)C)[C@H](C)O3)[C@@H](OC4)[C@H](NC(=O)c3csc1n3)c1nc(cs1)C(=O)N2.O=C(O)C(F)(F)F	–	–	–	–	> 10000
CO/C(C)=C1/NC(=O)[C@H]([C@@H](C)O)NC(=O)c2csc(n2)-c2cc(O)c(-c3nc(C(=O)N4CCN(C)CC4)cs3)nc2-c2csc(n2)[C@@H]2COC(=O)c3c4c5c(cccc5n3O)COC(=O)[C@@H](O[C@H]3C[C@](C)(O)[C@H](N(C)C)[C@H](C)O3)[C@@H](OC4)[C@H](NC(=O)c3csc1n3)c1nc(cs1)C(=O)N2.O=C(O)C(F)(F)F	–	–	–	–	> 10000
